Assay results as given in ChEMBL document CHEMBL4725474, “Discovery of a Selective, Covalent IRAK1 Inhibitor with Antiproliferative Activity in MYD88 Mutated B-Cell Lymphoma” (ACS Med Chem Lett, 2020).
The source made the active and inactive calls. No cut-off for these calls is given here.

Key:
[1] = molecular target: T1, Interleukin-1 receptor-associated kinase 1 (Homo sapiens, UniProt P51617); assay: Inhibition of wild-type human partial length IRAK1 (R194 to S712 residues) expressed in mammalian expression system by Kinomescan method
Target sequence in this assay (P51617 whole entry, the tested form may be a part): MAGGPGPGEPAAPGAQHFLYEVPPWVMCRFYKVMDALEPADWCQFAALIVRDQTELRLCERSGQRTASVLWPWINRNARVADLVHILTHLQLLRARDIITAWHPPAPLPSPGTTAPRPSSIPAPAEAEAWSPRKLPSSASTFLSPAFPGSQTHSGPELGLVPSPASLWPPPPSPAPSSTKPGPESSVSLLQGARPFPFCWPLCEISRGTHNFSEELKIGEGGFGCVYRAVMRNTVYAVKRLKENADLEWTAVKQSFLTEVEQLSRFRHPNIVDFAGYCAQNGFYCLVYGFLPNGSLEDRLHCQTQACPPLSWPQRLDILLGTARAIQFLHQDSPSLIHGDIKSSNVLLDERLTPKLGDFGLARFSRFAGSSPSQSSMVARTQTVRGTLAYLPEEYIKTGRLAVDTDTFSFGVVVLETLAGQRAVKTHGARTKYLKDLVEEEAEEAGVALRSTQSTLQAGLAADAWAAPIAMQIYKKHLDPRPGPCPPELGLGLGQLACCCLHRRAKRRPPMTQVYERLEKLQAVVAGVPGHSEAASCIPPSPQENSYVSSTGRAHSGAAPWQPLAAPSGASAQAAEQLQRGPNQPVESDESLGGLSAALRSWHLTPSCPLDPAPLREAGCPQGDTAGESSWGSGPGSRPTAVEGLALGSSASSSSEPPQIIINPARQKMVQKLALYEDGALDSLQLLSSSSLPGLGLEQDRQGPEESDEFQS

[2] = molecular target: T2, Interleukin-1 receptor-associated kinase 4 (Homo sapiens, UniProt Q9NWZ3); assay: Inhibition of wild-type human partial length IRAK4 (M1 to S460 residues) expressed in mammalian expression system by Kinomescan method
T2 sequence (Q9NWZ3 whole entry): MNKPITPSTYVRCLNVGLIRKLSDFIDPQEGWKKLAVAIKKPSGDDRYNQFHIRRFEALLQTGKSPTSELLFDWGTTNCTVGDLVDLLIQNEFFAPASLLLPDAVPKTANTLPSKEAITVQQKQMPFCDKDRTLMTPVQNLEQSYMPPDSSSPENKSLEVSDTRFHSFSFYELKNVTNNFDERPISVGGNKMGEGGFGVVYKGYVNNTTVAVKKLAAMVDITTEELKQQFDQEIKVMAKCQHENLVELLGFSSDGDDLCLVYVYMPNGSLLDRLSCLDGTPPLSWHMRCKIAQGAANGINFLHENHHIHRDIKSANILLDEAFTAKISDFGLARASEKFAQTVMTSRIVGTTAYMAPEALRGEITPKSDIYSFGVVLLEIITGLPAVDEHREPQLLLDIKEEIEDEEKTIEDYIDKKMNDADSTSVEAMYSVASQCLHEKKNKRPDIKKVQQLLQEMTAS

OCI-Ly7 = assay: Cytotoxicity against human OCILY7 cells expressing MYD88 mutant assessed as cell killing measured after 72 hrs by CellTiter-Glo luminescent cell viability assay; type: functional, cell-based
Outline: (§1)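 Cells were exposed to inhibitors for 72 h, and viability was read by CellTiter-Glo luminescence. EC50 values were derived from dose–response curves.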

OCI-Ly3 = assay: Cytotoxicity against human OCILY3 cells expressing MYD88 mutant assessed as cell killing measured after 72 hrs by CellTiter-Glo luminescent cell viability assay; type: functional, cell-based; outline: as §1
[3] = molecular target: T1, Interleukin-1 receptor-associated kinase 1; assay: Inhibition of desthio-biotinylated JH-XIII-39-01 probe binding to IRAK1 in human BCWM1 cells assessed as blocking of IRAK1 pulldown at 5 uM measured after 90 mins by Western blot based pulldown assay; type: cell-based
Target sequence in this assay (P51617 whole entry, looked up, the tested form may be a part): as the sequence (P51617 whole entry, the tested form may be a part) above

TMD8 = assay: Cytotoxicity against human TMD8 cells expressing MYD88 mutant assessed as cell killing measured after 72 hrs by CellTiter-Glo luminescent cell viability assay; type: functional, cell-based; outline: as §1
Ramos = assay: Cytotoxicity against human Ramos cells expressing MYD88 mutant assessed as cell killing measured after 72 hrs by CellTiter-Glo luminescent cell viability assay; type: functional, cell-based; outline: as §1
[4] = molecular target: T1, Interleukin-1 receptor-associated kinase 1; assay: Inhibition of recombinant IRAK1 (unknown origin) by Invitrogen adapta assay
Target sequence in this assay (P51617 whole entry, the tested form may be a part): as the sequence (P51617 whole entry, the tested form may be a part) above

OCI-LY19 = assay: Cytotoxicity against human OCILY19 cells expressing MYD88 mutant assessed as cell killing measured after 72 hrs by CellTiter-Glo luminescent cell viability assay; type: functional, cell-based; outline: as §1
[5] = Cytotoxicity against human HBL1 cells expressing MYD88 mutant assessed as cell killing measured after 72 hrs by CellTiter-Glo luminescent cell viability assay; type: functional, cell-based; outline: as §1
[6] = Cytotoxicity against human MWCL1 cells expressing MYD88 mutant assessed as cell killing measured after 72 hrs by CellTiter-Glo luminescent cell viability assay; type: functional, cell-based; outline: as §1
[7] = Cytotoxicity against human BCWM1 cells expressing MYD88 mutant assessed as cell killing measured after 72 hrs by CellTiter-Glo luminescent cell viability assay; type: functional, cell-based; conditions: BCWM1, 72 h; outline: as §1
RPMI-8226 = assay: Cytotoxicity against human RPMI-8226 cells expressing MYD88 mutant assessed as cell killing measured after 72 hrs by CellTiter-Glo luminescent cell viability assay; type: functional, cell-based; outline: as §1
[8] = molecular target: T1, Interleukin-1 receptor-associated kinase 1; assay: Covalent binding affinity to recombinant IRAK1 (unknown origin) assessed as labeling at Cys302/Cys307 residue sites at ratio 3:1 measured after 2 hrs by LC-MS analysis
Target sequence in this assay (P51617 whole entry, looked up, the tested form may be a part): as the sequence (P51617 whole entry, the tested form may be a part) above

[9] = molecular target: T2, Interleukin-1 receptor-associated kinase 4; assay: Inhibition of IRAK4 (unknown origin) using methylcoumarin-labeled peptide as substrate in presence of ATP by FRET assay
[10] = molecular target: T1, Interleukin-1 receptor-associated kinase 1; assay: Covalent binding affinity to recombinant IRAK1 (unknown origin) assessed as labeling at Cys307 residue site measured after 2 hrs by LC-MS analysis
Target sequence in this assay (P51617 whole entry, looked up, the tested form may be a part): as the sequence (P51617 whole entry, the tested form may be a part) above

[11] = molecular target: T3, Mitogen-activated protein kinase kinase kinase 19 (Homo sapiens, UniProt Q56UN5); assay: Inhibition of wild-type human partial length YSK4 (T1019 to H1328 residues) expressed in mammalian expression system by Kinomescan method
T3 sequence (Q56UN5 whole entry): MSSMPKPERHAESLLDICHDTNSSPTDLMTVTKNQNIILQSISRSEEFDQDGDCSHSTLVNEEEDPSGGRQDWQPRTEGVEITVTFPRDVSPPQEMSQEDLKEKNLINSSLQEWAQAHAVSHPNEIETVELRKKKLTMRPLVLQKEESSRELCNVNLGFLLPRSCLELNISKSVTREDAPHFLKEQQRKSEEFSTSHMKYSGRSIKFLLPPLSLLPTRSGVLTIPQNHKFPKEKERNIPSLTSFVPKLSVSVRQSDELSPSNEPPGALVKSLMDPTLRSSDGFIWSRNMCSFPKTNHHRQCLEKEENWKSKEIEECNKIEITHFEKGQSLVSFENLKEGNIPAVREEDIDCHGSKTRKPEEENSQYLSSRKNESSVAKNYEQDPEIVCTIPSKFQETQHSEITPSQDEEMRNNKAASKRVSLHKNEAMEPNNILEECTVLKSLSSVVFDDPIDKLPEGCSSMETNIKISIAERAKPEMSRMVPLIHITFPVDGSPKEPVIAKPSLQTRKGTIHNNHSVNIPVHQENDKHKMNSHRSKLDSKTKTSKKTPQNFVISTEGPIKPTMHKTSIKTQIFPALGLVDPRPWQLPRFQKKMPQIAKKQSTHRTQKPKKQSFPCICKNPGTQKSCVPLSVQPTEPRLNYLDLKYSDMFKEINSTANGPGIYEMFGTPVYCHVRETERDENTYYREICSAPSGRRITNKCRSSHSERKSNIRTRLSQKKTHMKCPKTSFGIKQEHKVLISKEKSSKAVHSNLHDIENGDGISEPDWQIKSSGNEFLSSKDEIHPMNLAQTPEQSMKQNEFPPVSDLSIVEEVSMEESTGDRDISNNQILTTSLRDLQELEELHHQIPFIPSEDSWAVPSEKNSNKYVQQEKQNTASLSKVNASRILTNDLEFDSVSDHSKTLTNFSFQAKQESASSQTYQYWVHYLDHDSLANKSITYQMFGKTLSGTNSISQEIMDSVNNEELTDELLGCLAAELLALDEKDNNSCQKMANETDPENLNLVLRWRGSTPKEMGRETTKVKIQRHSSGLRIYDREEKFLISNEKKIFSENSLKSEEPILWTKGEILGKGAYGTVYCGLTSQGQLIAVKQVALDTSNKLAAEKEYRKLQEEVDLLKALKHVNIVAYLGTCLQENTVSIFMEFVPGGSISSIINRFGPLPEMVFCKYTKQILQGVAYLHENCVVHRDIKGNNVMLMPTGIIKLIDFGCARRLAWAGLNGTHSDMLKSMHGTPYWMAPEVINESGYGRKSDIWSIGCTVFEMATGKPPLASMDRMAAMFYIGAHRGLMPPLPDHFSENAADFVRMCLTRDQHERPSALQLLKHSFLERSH

[12] = molecular target: T1, Interleukin-1 receptor-associated kinase 1; assay: Inhibition of desthio-biotinylated JH-XIII-39-01 probe binding to IRAK1 in human BCWM1 cells assessed as blocking of IRAK1 pulldown at 5 to 10 uM measured after 90 mins by Western blot based pulldown assay; type: cell-based
Target sequence in this assay (P51617 whole entry, looked up, the tested form may be a part): as the sequence (P51617 whole entry, the tested form may be a part) above

[13] = molecular target: T1, Interleukin-1 receptor-associated kinase 1; assay: Covalent binding affinity to recombinant IRAK1 (unknown origin) assessed as labeling at Cys302 residue site measured after 2 hrs by LC-MS analysis
Target sequence in this assay (P51617 whole entry, looked up, the tested form may be a part): as the sequence (P51617 whole entry, the tested form may be a part) above

[14] = Homo sapiens, OCI-Ly7, 72 h, read-out: EC50
[15] = Homo sapiens, OCI-Ly3, 72 h, read-out: EC50
[16] = Homo sapiens, TMD8, 72 h, read-out: EC50
[17] = Homo sapiens, Ramos, 72 h, read-out: EC50
[18] = Homo sapiens, OCI-LY19, 72 h, read-out: EC50
[19] = Homo sapiens, HBL1, 72 h, read-out: EC50
[20] = Homo sapiens, MWCL1, 72 h, read-out: EC50
[21] = Homo sapiens, RPMI-8226, 72 h, read-out: EC50

| SMILES | EC50 (OCI-Ly7; [14]) | EC50 (TMD8; [16]) | EC50 (OCI-LY19; [18]) | EC50 [5, 19] | EC50 [6, 20] | EC50 [7] | EC50 (RPMI-8226; [21]) | EC50 (OCI-Ly3; oci-ly3) | EC50 (TMD8; tmd8) | EC50 (Ramos; ramos) | EC50 ([5]; hbl1) | EC50 (RPMI-8226; rpmi-8226) | other results |
| --- | --- | --- | --- | --- | --- | --- | --- | --- | --- | --- | --- | --- | --- |
| CN(C)C/C=C/C(=O)Nc1cccc(C(=O)Nc2ccc(Nc3nccc(-c4cccnc4)n3)cc2)c1 | – | – | – | – | – | – | – | – | – | – | – | – | IC50 [1]: 0.0142 µM; IC50 [2]: > 10 µM |
| CN(C)C/C=C/C(=O)Nc1cccc(C(=O)Nc2ccc(NC(=O)c3cccc(-c4ccn[nH]4)n3)cc2)c1 | 7.65 µM | 10.6 µM | 1.8 µM | 18.2 µM | 8.13 µM | 5.62 µM | 19.8 µM | – | – | – | – | – | EC50 (OCI-Ly3; [15]): 14.3 µM; inhibition [3]: Active; EC50 (Ramos; [17]): 6.99 µM; IC50 [4]: 0.052 µM |
| COc1cc(N2CCOCC2)ccc1NC(=O)c1cccc(-c2ccn[nH]2)n1 | – | – | – | – | – | – | – | – | – | – | – | – | IC50 [1]: 0.009 µM; IC50 [2]: 0.017 µM |
| C=CC(=O)Nc1ccc(C(=O)Nc2cccc(NC(=O)c3cccc(-c4ccn[nH]4)n3)c2)cc1 | – | – | – | – | – | 418 µM | – | Not Active | Not Active | Not Active | Not Active | Not Active | EC50 (OCI-Ly7; oci-ly7): Not Active; Activity [8]: Active; EC50 (OCI-LY19; oci-ly19): Not Active; EC50 ([6]; mwcl1): Not Active; IC50 [9]: > 10 µM |
| C=CC(=O)Nc1ccc(C(=O)Nc2ccc(NC(=O)c3cccc(-c4ccn[nH]4)n3)cc2)cc1 | 5.16 µM | 5.26 µM | 0.71 µM | 14.6 µM | 4.91 µM | 2.54 µM | – | Not Active | – | Not Active | – | Not Active | Activity [10]: Active |
| C=CC(=O)Nc1cccc(C(=O)Nc2ccc(NC(=O)c3cccc(-c4ccn[nH]4)n3)cc2)c1 | 2.39 µM | 2.4 µM | 0.59 µM | 12.1 µM | 3.88 µM | 1.02 µM | 5.13 µM | – | – | – | – | – | EC50 (OCI-Ly3; [15]): 9.72 µM; IC50 [11]: 0.057 µM; inhibition [12]: Active; EC50 (Ramos; [17]): 1.79 µM; IC50 [9]: > 10 µM; Activity [13]: Active |
| C=CC(=O)Nc1cccc(C(=O)Nc2cccc(NC(=O)c3cccc(-c4ccn[nH]4)n3)c2)c1 | 16.1 µM | – | 2.9 µM | – | 29 µM | 12.8 µM | – | Not Active | Not Active | Not Active | Not Active | Not Active | inhibition [12]: Active; Activity [13]: Active |
| CCC(=O)Nc1cccc(C(=O)Nc2ccc(NC(=O)c3cccc(-c4ccn[nH]4)n3)cc2)c1 | 20.7 µM | – | 7.79 µM | – | – | 19.9 µM | 31.1 µM | Not Active | Not Active | Not Active | Not Active | – | EC50 ([6]; mwcl1): Not Active |
| CC1NC(=O)NC1CCCCCC(=O)NCCOCCOCCOCCNC(=O)CCN(C)C/C=C/C(=O)Nc1cccc(C(=O)Nc2ccc(NC(=O)c3cccc(-c4ccn[nH]4)n3)cc2)c1 (stereo not given) | – | – | – | – | – | – | – | – | – | – | – | – | IC50 [4]: 0.07 µM |
